According to ChEMBL document CHEMBL4680165, “β-Lactams with antiproliferative and antiapoptotic activity in breast and chemoresistant colon cancer cells” (Eur J Med Chem, 2020):
Active and inactive are the calls of the source. No cut-off for these calls is given here.

Experiments:
Tubulin (Homo sapiens) [1] = target: T1, Tubulin (Homo sapiens) (UniProt P68371+Q9H4B7+P0DPH7+P68366+Q13509+Q71U36+P04350+Q3ZCM7+P07437+P68363+Q9BQE3+Q6PEY2+Q13885+Q9BVA1+Q9BUF5); test: Induction of microtubule depolymerization in human MCF7 cells assessed as induction of cell detachment and loss of radical distribution at 100 nM for 5 hrs by immunofluorescence staining based confocal microscopic analysis
Procedure, shortened: (§1)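 MCF-7 cells were seeded at 1 × 10^5 cells/mL on chamber slides and treated at 0.01, 0.05 and 0.1 µM. Controls were vehicle (1% v/v ethanol), CA-4 (0.01 µM) and paclitaxel (1 µM). Cells were fixed and stained with anti-α-tubulin-FITC (DM1A) and Alexa Fluor 488, then counterstained with DAPI. Imaging was by confocal microscopy over three separate experiments.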

MCF7 [2] = test: Induction of apoptosis in human MCF7 cells assessed as total apoptotic cells at 0.01 uM after 48 hrs by Annexin V-FITC and propidium iodide staining based flow cytometry (reference value: 10 %); assay type: functional
Procedure, shortened: (§2)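 MCF-7 cells were seeded at 1 × 10^5 cells/mL and treated for 48 h at 0.01, 0.1 and 1 µM; vehicle was 0.1% v/v ethanol. Annexin V staining was done on ice in the dark for 30 min in HEPES/NaCl/CaCl2 binding buffer, followed by PI. Flow cytometry scored early apoptotic (Annexin V+/PI−) and late apoptotic (Annexin V+/PI+) cells; total apoptotic is Annexin V-positive cells.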

MCF7 [3] = test: Induction of apoptosis in human MCF7 cells assessed as late apoptotic cells after 48 hrs by Annexin V-FITC and propidium iodide staining based flow cytometry; assay type: functional, cell-based; settings: dose 10-1000 nM; procedure, shortened: as §2
HT-29 [4] = test: Antiangiogenic activity in human HT29 cells assessed as reduction in VEGF secretion at 5 uM after 24 hrs by ELISA; assay type: functional, cell-based
Procedure, shortened: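 HT-29 cells at 5 x 10^4 per well, cultured 24 h and then exposed to 5 µM compound. Conditioned medium collected on ice and stored at -80 °C. Cytokines and angiogenic, vascular-injury and chemokine factors measured by multiplex panels with overnight supernatant incubation (Angiogenesis Panel 1 and Vascular Injury Panel 2 same day). Medium undiluted except 1:4 for Vascular Injury Panel 2. Secretion normalised to lysate protein by BCA.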

MCF7 [5] = test: Antiproliferative activity against human MCF7 cells assessed as reduction in cell viability after 72 hrs by alamar blue assay; assay type: functional, cell-based; settings: MCF7, 72 h
Procedure, shortened: (§3)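 Cells seeded at 5 x 10^3/well (MCF-7) or 1 x 10^4/well (HT-29, HEK-293T) and treated after 24 h with serial dilutions (0.001-100 µM) in 1% v/v ethanol vehicle. Alamar Blue 10% v/v added at 72 h, then 3-5 h at 37 °C in the dark; fluorescence ex 530/em 590 nm. Viability relative to vehicle; IC50 from dose-response curves; mean of three experiments in triplicate.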

HT-29 [6] = test: Induction of apoptosis in human HT29 cells assessed as necrotic cells at 1 uM after 72 hrs by Annexin V-FITC and propidium iodide staining based flow cytometry (reference value: 3 %); assay type: functional
Procedure, shortened: (§4)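 HT-29 cells were treated at 1 µM for 24, 48 and 72 h against an untreated control. Cells were stained with Annexin V in binding buffer (HEPES pH 7.4, NaCl, CaCl2) for 30 min on ice in the dark, washed, resuspended in PI-containing buffer and read at once by flow cytometry. Quadrants: early apoptotic, late apoptotic, necrotic (Annexin V−/PI+).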

Bos taurus = species on record: Bos taurus; test: Inhibition of bovine brain tubulin polymerization at 10 uM measured at 30 sec interval for 30 mins in presence of GTP by turbidimetry-based spectrophotometric method
MCF7 [7] = test: Induction of apoptosis in human MCF7 cells assessed as downregulation of survivin expression level at 0.05 to 0.5 uM after 48 to 72 hrs by Western blot analysis; assay type: functional, cell-based; settings: dose 0.05-0.5 µM, time 48-72 hrs
Procedure, shortened: (§5)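 MCF-7 cells (1 × 10^5 per flask) were treated at 0.05, 0.1 and 0.5 µM for 48 and 72 h; vehicle was 0.1% v/v ethanol. Lysis was in RIPA buffer with protease and phosphatase inhibitors. Equal protein (BCA) was run on 12% SDS-PAGE and blotted for Mcl-1, Bcl-2 and survivin, with GAPDH as loading control and ECL detection. Three independent experiments.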

MCF7 [8] = test: Cell cycle arrest in human MCF7 cells assessed as accumulation at G2/M phase at 1 uM measured after 72 hrs by PI staining based flow cytometry analysis (reference value: 24 %); assay type: functional
Procedure, shortened: (§6)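 Cells (1 × 10^5/well) were treated at 1 µM for 24, 48 and 72 h; vehicle was 0.1% v/v ethanol. Cells were trypsinised, fixed in ice-cold 70% ethanol overnight at −20 °C, then stained with PI (50 µg/mL) plus DNase-free RNase A (50 µg/mL) at 37 °C for 30 min. DNA content of 10,000 cells per group was read by flow cytometry at 488 nm.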

MCF7 [9] = test: Cell cycle arrest in human MCF7 cells assessed as accumulation at sub-G1 phase at 1 uM measured after 72 hrs by PI staining based flow cytometry analysis; assay type: functional; procedure, shortened: as §6
HEK-293T = test: Antiproliferative activity against human HEK293T cells assessed as reduction in cell viability after 72 hrs by alamar blue assay; assay type: cell-based; procedure, shortened: as §3
MCF7 [10] = test: Induction of apoptosis in human MCF7 cells assessed as downregulation of Mcl-1 expression level measured after 48 hrs by Western blot analysis; assay type: functional, cell-based; settings: dose 0.05-0.5 µM; procedure, shortened: as §5
Tubulin (Homo sapiens) [11] = target: T1, Tubulin (Homo sapiens); test: Induction of microtubule depolymerization in human MCF7 cells assessed as induction of spindle formation at 10 to 50 nM for 5 hrs by immunofluorescence staining based confocal microscopic analysis; assay type: cell-based; settings: dose 10-50 nM; procedure, shortened: as §1
Tubulin (Homo sapiens) [12] = target: T1, Tubulin (Homo sapiens); test: Binding affinity to tubulin in human MCF7 cells assessed as inhibition of tubulin-EBI adduct formation preincubated for 2 hrs followed by EBI addition and measured after 1.5 hrs by Western blotting analysis; assay type: cell-based; settings: time 3.5 hrs
Procedure, shortened: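 MCF-7 cells (5 × 10^4/well) were incubated overnight, then given vehicle (0.1% v/v ethanol) or compound at 10 µM for 2 h. Selected wells then received EBI (100 µM) for 1.5 h. Cells were washed in ice-cold PBS, lysed in Laemmli buffer and run on SDS-PAGE. Blots were probed for β-tubulin and the β-tubulin–EBI adduct, with GAPDH as loading control. Three independent experiments.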

MCF7 [13] = test: Induction of apoptosis in human MCF7 cells assessed as early apoptotic cells after 48 hrs by Annexin V-FITC and propidium iodide staining based flow cytometry; assay type: functional, cell-based; settings: dose 10-1000 nM; procedure, shortened: as §2
HT-29 [14] = test: Induction of apoptosis in human HT29 cells assessed as necrotic cells at 1 uM after 48 hrs by Annexin V-FITC and propidium iodide staining based flow cytometry (reference value: 3 %); assay type: functional; procedure, shortened: as §4
MCF7 [15] = test: Induction of apoptosis in human MCF7 cells assessed as total apoptotic cells at 0.1 uM after 48 hrs by Annexin V-FITC and propidium iodide staining based flow cytometry (reference value: 10 %); assay type: functional; procedure, shortened: as §2
HT-29 [16] = test: Induction of apoptosis in human HT29 cells assessed as necrotic cells at 1 uM after 24 hrs by Annexin V-FITC and propidium iodide staining based flow cytometry (reference value: 3 %); assay type: functional; procedure, shortened: as §4
HT-29 [17] = test: Cell cycle arrest in human HT-29 cells assessed as accumulation at G2/M phase at 1 uM measured after 24 hrs by PI staining based flow cytometry analysis (reference value: 11 %); assay type: functional; procedure, shortened: as §6

COc1ccc([C@H]2[C@H](O)C(=O)N2c2cc(OC)c(OC)c(OC)c2)cc1F
Activity (Tubulin (Homo sapiens) [1]): Active
Activity (MCF7 [2]): 13%
Activity (MCF7 [3]): Dose-dependent effect
Activity (HT-29 [4]): inactive
IC50 (MCF7 [5]): 22 nM
Activity (HT-29 [6]): 22%
inhibition (Bos taurus): Active
Activity (MCF7 [7]): Active
Activity (MCF7 [8]): 60%
Activity (MCF7 [9]): 15%
IC50 (HEK-293T): > 50000 nM
Activity (MCF7 [10]): Dose-dependent effect
Activity (Tubulin (Homo sapiens) [11]): Active
Activity (Tubulin (Homo sapiens) [12]): Active
Activity (MCF7 [13]): Dose-dependent effect
Activity (HT-29 [14]): 11%
Activity (MCF7 [15]): 20%
Activity (HT-29 [16]): 8%
Activity (HT-29 [17]): 52%
